Measured values from paper PMC9334479 (Infectious Diseases and Therapy, 2022).
Where a SMILES comes first, the peptide text is derived from it.

Legend:
plasma protein = test: Plasma protein binding rate by equilibrium dialysis; type: in vitro ADME; settings: human, patient plasma, iv
Outline: (§1)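 Patient plasma from peak (10 min post-infusion) and trough (pre-dose) draws was dialysed against isotonic phosphate buffer, pH 7.4, across a semipermeable membrane at 37 °C for 5 h. Dialysate and plasma were matrix-matched with blank plasma or buffer, then extracted and quantified by LC–MS/MS as for total levels. fu = Cd/Cp. Total and free levels were compared by Spearman rank correlation.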

Free = type: in vivo, human; settings: for Free Cmax / Free Cmin: equilibrium dialysis, median (IQR); for Correlation between total and free plasma concentrations: Spearman's rank correlation, Cmax and Cmin, Fig. 2
Outline: as §1

[1] = Total plasma concentration of PMB, PMB1 and PMB2 by HPLC-MS/MS; type: in vivo, human; settings: for Cmin (B1)/Cmin (B2): median (IQR)
Outline: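 Critically ill adults received IV PMB sulfate. Plasma was drawn at the sixth or later dose, 10 min after infusion end (Cmax) and just before dosing (Cmin), spun at 3500g, 2–8 °C for 10 min, and stored at −80 °C. Plasma plus polymyxin E internal standard underwent formic acid/acetonitrile extraction. Analysis used C18 gradient LC and positive MRM 402.1→101.15 (PMB1), 397.4→101.15 (PMB2). AKI was graded by RIFLE SCr criteria.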

patients = settings: cited from earlier work
[2] = pH 7.4, Protein binding rate, Cmax sample, AKI group N = 25, equilibrium dialysis, phosphate buffer pH 7.4, 37 °C, 5 h, LC-MS/MS, median (IQR)
[3] = pH 7.4, Protein binding rate, Cmax sample, non-AKI group N = 64, equilibrium dialysis, phosphate buffer pH 7.4, 37 °C, 5 h, LC-MS/MS, median (IQR)
[4] = pH 7.4, Protein binding rate, Cmin sample, AKI group N = 25, equilibrium dialysis, phosphate buffer pH 7.4, 37 °C, 5 h, LC-MS/MS, median (IQR)
[5] = pH 7.4, Protein binding rate, Cmin sample, non-AKI group N = 64, equilibrium dialysis, phosphate buffer pH 7.4, 37 °C, 5 h, LC-MS/MS, median (IQR)

CC(C)CCCCC(=O)N[C@@H](CCN)C(=O)N[C@H](C(=O)N[C@@H](CCN)C(=O)N[C@H]1CCNC(=O)[C@H]([C@@H](C)O)NC(=O)[C@H](CCN)NC(=O)[C@H](CCN)NC(=O)[C@H](CC(C)C)NC(=O)[C@@H](Cc2ccccc2)NC(=O)[C@H](CCN)NC1=O)[C@@H](C)O [PMB2, polymyxin B2] (HELM PEPTIDE1{[CC(C)CCCCC(=O)[*:2]].[Dab].T.[Dab].[Dab].[Dab].[dF].L.[Dab].[Dab].T}$PEPTIDE1,PEPTIDE1,5:R3-11:R2$$$V2.0)
fraction unbound at 5 h (plasma protein; pH 7.4): 0.215
fraction unbound at 5 h (plasma protein; [2]): 0.141
fraction unbound at 5 h (plasma protein; [3]): 0.161
fraction unbound at 5 h (plasma protein; [4]): 0.194
fraction unbound at 5 h (plasma protein; [5]): 0.221
Free Cmax (Free; AKI group N = 25): 0.16 (0.14–0.19) μg/ml
Free Cmin (Free; AKI group N = 25): 0.07 (0.06–0.09) μg/ml
Correlation between total and free plasma concentrations (Free): positively correlated
Free Cmax (Free; non-AKI group N = 64): 0.14 (0.11–0.18) μg/ml
Free Cmin (Free; non-AKI group N = 64): 0.07 (0.05–0.10) μg/ml

CC[C@H](C)CCCCC(=O)N[C@@H](CCN)C(=O)N[C@H](C(=O)N[C@@H](CCN)C(=O)N[C@H]1CCNC(=O)[C@H]([C@@H](C)O)NC(=O)[C@H](CCN)NC(=O)[C@H](CCN)NC(=O)[C@H](CC(C)C)NC(=O)[C@@H](Cc2ccccc2)NC(=O)[C@H](CCN)NC1=O)[C@@H](C)O [PMB1, polymyxin B1] (HELM PEPTIDE1{[CC[C@H](C)CCCCC(=O)[*:2]].[Dab].T.[Dab].[Dab].[Dab].[dF].L.[Dab].[Dab].T}$PEPTIDE1,PEPTIDE1,5:R3-11:R2$$$V2.0)
Cmax (B1), RIFLE category Failure (F) ([1]; 1 patient with AKI stage Failure, total plasma peak concentration): 6.17
fraction unbound at 5 h (plasma protein; pH 7.4): 0.055
fraction unbound at 5 h (plasma protein; [2]): 0.045
fraction unbound at 5 h (plasma protein; [3]): 0.042
fraction unbound at 5 h (plasma protein; [4]): 0.053
fraction unbound at 5 h (plasma protein; [5]): 0.057
Free Cmax (Free; AKI group N = 25): 0.19 (0.12–0.26) μg/ml
Free Cmin (Free; AKI group N = 25): 0.05 (0.04–0.19) μg/ml
Correlation between total and free plasma concentrations (Free): positively correlated
Free Cmax (Free; non-AKI group N = 64): 0.14 (0.11–0.18) μg/ml
Free Cmin (Free; non-AKI group N = 64): 0.07 (0.04–0.10) μg/ml

colistin
Incidence of AKI (patients; colistin given iv as colistimethate sodium): 30–76.1%
Optimal cut-off trough concentration for predicting nephrotoxicity (patients; colistin-related nephrotoxicity): 3.33 mg/L

CC[C@H](C)CCCCC(=O)N[C@@H](CCN)C(=O)N[C@H](C(=O)N[C@@H](CCN)C(=O)N[C@H]1CCNC(=O)[C@H]([C@@H](C)O)NC(=O)[C@H](CCN)NC(=O)[C@H](CCN)NC(=O)[C@H](CC(C)C)NC(=O)[C@@H](Cc2ccccc2)NC(=O)[C@H](CCN)NC1=O)[C@@H](C)O [PMB, polymyxin B] (HELM PEPTIDE1{[CC[C@H](C)CCCCC(=O)[*:2]].[Dab].T.[Dab].[Dab].[Dab].[dF].L.[Dab].[Dab].T}$PEPTIDE1,PEPTIDE1,5:R3-11:R2$$$V2.0)
Cmin (B1)/Cmin (B2) ([1]; AKI group N = 25): 3.37 (2.85–3.68)
Cmin (B1)/Cmin (B2) ([1]; non-AKI group N = 64): 3.27 (2.91–3.65)
